Our source for the folding enthalpy and Tm values is the array DNA melting data of Ke et al. (doi:10.1101/2024.01.08.574731).

The nature of data set [1]: folding enthalpy; higher = less favourable; fluorescence melt of hairpins on a sequencing array, two-state fit. The settings on record: sodium 0.088 M. The procedure, abridged: (§1)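 Folding enthalpy and melting temperature come from bootstrapped two-state fits to Cy3 fluorescence of library hairpins carrying annealed Cy3 and quencher oligos on a sequenced MiSeq flow cell. Imaging was done in 50 mM Na-HEPES pH 8.0, 25 mM NaCl, stepping by 2.5 °C up to 60 °C, and signals were normalised to pre-quench Cy3 and to control constructs. Results of four replicates were combined by inverse variance, and fitted temperatures were raised by 9.35 °C to match UV melts.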

Data set [2] is described as follows: melting temperature; fluorescence melt of hairpins on a sequencing array, two-state fit, raised by 9.35 °C to match UV melts. The settings on record: sodium 0.088 M. The procedure, abridged:
as §1

On to GAAATTGGAAACGATTTC (((((.(....).))))), for which, in data set [1], the folding enthalpy was -30.1 kcal/mol. In addition, the Tm in data set [2] is 37.6 °C.

Consider GAACAAGGAAACTTGCTC ((.((((....)))).)), for which the folding enthalpy in data set [1] was -19.4 kcal/mol. Besides, in data set [2], the Tm amounted to 29.4 °C.

Regarding GAACACCCGAAAGGGTTC (((..(((....)))))), the folding enthalpy in data set [1] was -8.81 kcal/mol. For the same sequence, in data set [2], the Tm amounted to 30.7 °C.

Regarding GAACACCGAAAGGTATTC (((.(((....))).))), in data set [1], the folding enthalpy was -25 kcal/mol. The Tm in data set [2] turned out to be 37.8 °C.

In the case of GAACACGAAAGTGAATTC ((((((....)))..))), the folding enthalpy in data set [1] is -13.3 kcal/mol. Besides, the Tm in data set [2] was determined as 25.1 °C.

As to GAACACGAAAGTGGCTTC ((((((....)))..))), the folding enthalpy in data set [1] is -23 kcal/mol. Further, the Tm in data set [2] came to 45.4 °C.

As to GAACACGGAAACGCGTTC ((((.((....)).)))), the folding enthalpy in data set [1] is -35.8 kcal/mol. Moreover, the Tm in data set [2] was 48.1 °C.

GAACACGGAAACGTATTC (((.(((....))).))): in data set [1], the folding enthalpy is -22.6 kcal/mol. In data set [2], the Tm was 33 °C.

Regarding GAACACGGAAACGTGTTC (((((((....))))))), the folding enthalpy in data set [1] is -38.1 kcal/mol. In addition, the Tm in data set [2] was 67.5 °C.

Take GAACAGGGAAACCCGTTC ((((.((....)).)))): the folding enthalpy in data set [1] is -24.4 kcal/mol. In data set [2], the Tm was 41.8 °C.

GAACAGGGAAACCTGCTC ((.((((....)))).)): in data set [1], the folding enthalpy is -18.8 kcal/mol. For the same sequence, the Tm in data set [2] came out at 37.1 °C.

For GAACAGGGAAACCTGTTC (((((((....))))))), in data set [1], the folding enthalpy was -37.8 kcal/mol. Besides, the Tm in data set [2] is 59.4 °C.

Take GAACATGAAAATGTTC ((((((....)))))): in data set [1], the folding enthalpy is -28.9 kcal/mol. In data set [2], the Tm was determined as 52 °C.

Consider GAACCACCGAAAGGTTTC (((..(((....)))))), for which the folding enthalpy in data set [1] was -9.16 kcal/mol. In data set [2], the Tm was 22.3 °C.

Turning to GAACCAGGAAACTGGCTC ((.((((....)))).)), the folding enthalpy in data set [1] is -21.8 kcal/mol. For the same sequence, the Tm in data set [2] was determined as 39.6 °C.

GAACCCCGAAAGGGATTC (((.(((....))).))): in data set [1], the folding enthalpy was -28.5 kcal/mol. Besides, the Tm in data set [2] was 46 °C.

Take GAACCCCGAAAGGGCTTC (((.(((....))).))): in data set [1], the folding enthalpy was -15.3 kcal/mol. Moreover, the Tm in data set [2] came out at 34.3 °C.

With GAACCCGAAAGGGTTTC ((((((....))).))), in data set [1], the folding enthalpy was -12.1 kcal/mol. Also, the Tm in data set [2] stood at 56.9 °C.

Turning to GAACCCGAAAGGGTTTTC ((((((....)))..))), the folding enthalpy in data set [1] was -13.4 kcal/mol. Further, the Tm in data set [2] worked out at 55.9 °C.

As for GAACCCGGAAACGAGTTC ((((.((....)).)))), the folding enthalpy in data set [1] is -27.2 kcal/mol. For the same sequence, the Tm in data set [2] came out at 40.8 °C.

In the case of GAACCCGGAAACGGATTC (((.(((....))).))), the folding enthalpy in data set [1] was -21 kcal/mol. In addition, in data set [2], the Tm amounted to 41.5 °C.

In the case of GAACCGCGAAAGCGCTTC (((.(((....))).))), the folding enthalpy in data set [1] was -10.6 kcal/mol. The Tm in data set [2] turned out to be 35.1 °C.

For GAACCGGAAACGGTTC ((((((....)))))), in data set [1], the folding enthalpy was -33 kcal/mol. The Tm in data set [2] was 67.4 °C.

Consider GAACCGGGAAACTGGTTC (((((.(....).))))), for which, in data set [1], the folding enthalpy was -41.7 kcal/mol. The Tm in data set [2] was 51.4 °C.

Turning to GAACCTGGAAACAGGCTC ((.((((....)))).)), in data set [1], the folding enthalpy is -18.9 kcal/mol. The Tm in data set [2] is 40 °C.

Consider GAACGACGAAAGTCATTC (((.(((....))).))), for which the folding enthalpy in data set [1] is -21.6 kcal/mol. Further, the Tm in data set [2] is 38.6 °C.

In the case of GAACGAGGAAACTCATTC (((.(((....))).))), in data set [1], the folding enthalpy was -15.5 kcal/mol. Besides, the Tm in data set [2] amounted to 24.8 °C.

In the case of GAACGAGGAAACTCGTCC (.(((((....))))).), in data set [1], the folding enthalpy is -13.7 kcal/mol. Also, in data set [2], the Tm was found to be 37.8 °C.

On to GAACGAGGAAACTCGTTC (((((((....))))))), for which the folding enthalpy in data set [1] is -41.2 kcal/mol. Also, the Tm in data set [2] is 63.8 °C.

Take GAACGCCGAAAGGCTTC (((.(((....)))))): the folding enthalpy in data set [1] was -14.1 kcal/mol. Further, the Tm in data set [2] came out at 44.1 °C.

With GAACGCGAAAGCGAATTC ((((((....)))..))), the folding enthalpy in data set [1] is -10.7 kcal/mol. In addition, in data set [2], the Tm was found to be 28.8 °C.

With GAACGCGAAAGCGCGTTC ((((((....)))..))), in data set [1], the folding enthalpy was -25.5 kcal/mol. Besides, the Tm in data set [2] came to 63.1 °C.

In the case of GAACGCGAAAGCGGATTC ((((((....)))..))), the folding enthalpy in data set [1] is -15.8 kcal/mol. The Tm in data set [2] turned out to be 49.5 °C.

GAACGCGGAAACGTGTTC ((((.((....)).)))): the folding enthalpy in data set [1] was -37.7 kcal/mol. Also, the Tm in data set [2] is 56 °C.

For the sequence GAACGGCGAAAGCCTTTC (((.(((....))).))), in data set [1], the folding enthalpy was -18 kcal/mol. Further, the Tm in data set [2] stood at 39.7 °C.

Consider GAACGGGGAAACCCATTC (((.(((....))).))), for which the folding enthalpy in data set [1] was -19 kcal/mol. Also, the Tm in data set [2] amounted to 33.2 °C.
